Measurements taken from PMC9623233 (Clinical Cancer Research, 2022).

Legend:
[1] = tested on: high-grade serous ovarian cancer; assay: Antitumor activity: RECIST v1.1 response and time on treatment; assay type: in vivo, human
[2] = ref previous unpublished trial Eudra CT 2009-012933-31; cited from earlier work
[3] = CT900 plasma pharmacokinetics, noncompartmental analysis; assay type: in vivo, human; details: Cycle 1 Day 1; for AUC(0-t) / Cmax / clearance / Tmax / Vd: human, plasma, iv
In short: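 Test compound was given intravenously, weekly (1–6 mg/m2) or every 2 weeks (2–12 mg/m2). Plasma concentration–time data were analysed noncompartmentally for AUClast, AUC∞, AUC0–24, Cmax, Tmax, t1/2, λz, clearance and Vss. Summaries are geometric mean with CV%, arithmetic mean and median.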

[4] = tested on: α-FR–overexpressing preclinical model; assay: Combination of CT900 and PARP inhibition, growth inhibition; assay type: cell-based; details: Supplementary Fig. S3

C#CCN(c1ccc(C(=O)N[C@@H](CCC(=O)N[C@H](CCC(=O)O)C(=O)O)C(=O)O)cc1)[C@H]1CCc2cc3nc(CO)[nH]c(=O)c3cc21 [CT900, N-[4-[2-propyn-1-yl[(6S)-4,6,7,8-tetrahydro-2-(hydroxymethyl)-4-oxo-3H-cyclopenta [g]quinazolin-6-yl]amino]benzoyl]-l-gamma-glutamyl-D-glutamic acid]
RECIST v1.1 response rate ([1]; 6 mg/m^2/q2Wk, medium and high α-FR, 0/9): 0% | Patients who received treatment for ≥16 weeks ([1]; 12 mg/m^2/q2Wk, medium and high α-FR, 5/25): 20% | RECIST v1.1 response rate ([1]; 12 mg/m^2/q3Wk, medium and high α-FR, 1/5): 20% | Partial responses ([1]; dose escalation cohort, high-grade serous ovarian cancer, 4 of 11): 36.4% | Overall response rate (ORR) ([1]; expansion cohorts, regardless of α-FR status, 14/64): 21.9% | Median cumulative dose at which pulmonary toxicity occurred [2]: 162 mg/m^2 | HL Lambda_z ([3]; 1 mg/m^2 i.v., Geometric Mean, N 3): 6.1 h | HL Lambda_z ([3]; 1 mg/m^2 i.v., Mean, N 3): 6.7 h | HL Lambda_z ([3]; 1 mg/m^2 i.v., Median, N 3): 7.5 h | HL Lambda_z ([3]; 1 mg/m^2 i.v., Range, N 3): 3.2 to 9.4 h | HL Lambda_z ([3]; 2 mg/m^2 i.v., Geometric Mean, N 4): 11.8 h | HL Lambda_z ([3]; 2 mg/m^2 i.v., Mean, N 4): 12.6 h | HL Lambda_z ([3]; 2 mg/m^2 i.v., Median, N 4): 11.3 h | HL Lambda_z ([3]; 2 mg/m^2 i.v., Range, N 4): 7.5 to 20.0 h | HL Lambda_z ([3]; 6 mg/m^2 i.v., Mean, N 1): 19.9 h | HL Lambda_z ([3]; 12 mg/m^2 i.v., Geometric Mean, N 5): 28.1 h | HL Lambda_z ([3]; 12 mg/m^2 i.v., Mean, N 5): 28.7 h | HL Lambda_z ([3]; 12 mg/m^2 i.v., Median, N 5): 26.5 h | HL Lambda_z ([3]; 12 mg/m^2 i.v., Range, N 5): 23.0 to 41.0 h | AUC(0-t) ([3]; 1 mg/m2, AUC0-24, 1 mg/m^2 i.v., Mean, N 3): 1650 ng·h/mL | AUC(0-t) ([3]; 1 mg/m2, AUC0-24, 1 mg/m^2 i.v., Median, N 3): 1620 ng·h/mL | AUC(0-t) ([3]; 1 mg/m2, AUC0-24, 1 mg/m^2 i.v., Range, N 3): 1020 to 2330 ng·h/mL | AUC(0-t) ([3]; 1 mg/m2, AUClast, 1 mg/m^2 i.v., Mean, N 3): 1650 ng·h/mL | AUC(0-t) ([3]; 1 mg/m2, AUClast, 1 mg/m^2 i.v., Median, N 3): 1620 ng·h/mL | AUC(0-t) ([3]; 1 mg/m2, AUClast, 1 mg/m^2 i.v., Range, N 3): 1020 to 2330 ng·h/mL | Cmax ([3]; 1 mg/m2, C max, 1 mg/m^2 i.v., Mean, N 3): 402 ng/mL | Cmax ([3]; 1 mg/m2, C max, 1 mg/m^2 i.v., Median, N 3): 401 ng/mL | Cmax ([3]; 1 mg/m2, C max, 1 mg/m^2 i.v., Range, N 3): 374 to 432 ng/mL | clearance ([3]; 1 mg/m2, Cl, 1 mg/m^2 i.v., Mean, N 3): 20.3 mL/min | clearance ([3]; 1 mg/m2, Cl, 1 mg/m^2 i.v., Median, N 3): 20.8 mL/min | clearance ([3]; 1 mg/m2, Cl, 1 mg/m^2 i.v., Range, N 3): 10.4 to 29.7 mL/min | Tmax ([3]; 1 mg/m2, T max, 1 mg/m^2 i.v., Mean, N 3): 1 h | Tmax ([3]; 1 mg/m2, T max, 1 mg/m^2 i.v., Median, N 3): 1 h | Tmax ([3]; 1 mg/m2, T max, 1 mg/m^2 i.v., Range, N 3): 1 h | Vd ([3]; 1 mg/m2, Vss, 1 mg/m^2 i.v., Mean, N 3): 7.59 L | Vd ([3]; 1 mg/m2, Vss, 1 mg/m^2 i.v., Median, N 3): 6.75 L | Vd ([3]; 1 mg/m2, Vss, 1 mg/m^2 i.v., Range, N 3): 6.71 to 9.32 L | AUC(0-t) ([3]; 2 mg/m2, AUC0-24, 2 mg/m^2 i.v., Mean, N 4): 4890 ng·h/mL | AUC(0-t) ([3]; 2 mg/m2, AUC0-24, 2 mg/m^2 i.v., Median, N 4): 4730 ng·h/mL | AUC(0-t) ([3]; 2 mg/m2, AUC0-24, 2 mg/m^2 i.v., Range, N 4): 2520 to 7590 ng·h/mL | AUC(0-t) ([3]; 2 mg/m2, AUClast, 2 mg/m^2 i.v., Mean, N 4): 6860 ng·h/mL | AUC(0-t) ([3]; 2 mg/m2, AUClast, 2 mg/m^2 i.v., Median, N 4): 6050 ng·h/mL | AUC(0-t) ([3]; 2 mg/m2, AUClast, 2 mg/m^2 i.v., Range, N 4): 2520 to 12800 ng·h/mL | Cmax ([3]; 2 mg/m2, C max, 2 mg/m^2 i.v., Mean, N 4): 746 ng/mL | Cmax ([3]; 2 mg/m2, C max, 2 mg/m^2 i.v., Median, N 4): 759 ng/mL | Cmax ([3]; 2 mg/m2, C max, 2 mg/m^2 i.v., Range, N 4): 613 to 855 ng/mL | clearance ([3]; 2 mg/m2, Cl, 2 mg/m^2 i.v., Mean, N 4): 11.2 mL/min | clearance ([3]; 2 mg/m2, Cl, 2 mg/m^2 i.v., Median, N 4): 8.72 mL/min | clearance ([3]; 2 mg/m2, Cl, 2 mg/m^2 i.v., Range, N 4): 4.07 to 23.4 mL/min | Tmax ([3]; 2 mg/m2, T max, 2 mg/m^2 i.v., Mean, N 4): 0.9 h | Tmax ([3]; 2 mg/m2, T max, 2 mg/m^2 i.v., Median, N 4): 1 h | Tmax ([3]; 2 mg/m2, T max, 2 mg/m^2 i.v., Range, N 4): 0.5 to 1.1 h | Vd ([3]; 2 mg/m2, Vss, 2 mg/m^2 i.v., Mean, N 4): 8.52 L | Vd ([3]; 2 mg/m2, Vss, 2 mg/m^2 i.v., Median, N 4): 7.41 L | Vd ([3]; 2 mg/m2, Vss, 2 mg/m^2 i.v., Range, N 4): 6.53 to 12.7 L | AUC(0-t) ([3]; 6 mg/m2, AUC0-24, 6 mg/m^2 i.v., Mean, N 1): 15100 ng·h/mL | AUC(0-t) ([3]; 6 mg/m2, AUClast, 6 mg/m^2 i.v., Mean, N 1): 25600 ng·h/mL | Cmax ([3]; 6 mg/m2, C max, 6 mg/m^2 i.v., Mean, N 1): 2030 ng/mL | clearance ([3]; 6 mg/m2, Cl, 6 mg/m^2 i.v., Mean, N 1): 7.67 mL/min | Tmax ([3]; 6 mg/m2, T max, 6 mg/m^2 i.v., Mean, N 1): 1 h | Vd ([3]; 6 mg/m2, Vss, 6 mg/m^2 i.v., Mean, N 1): 12 L | AUC(0-t) ([3]; 12 mg/m2, AUC0-24, 12 mg/m^2 i.v., Geometric Mean, N 5): 46900 ng·h/mL | AUC(0-t) ([3]; 12 mg/m2, AUC0-24, 12 mg/m^2 i.v., Mean, N 5): 47200 ng·h/mL | AUC(0-t) ([3]; 12 mg/m2, AUC0-24, 12 mg/m^2 i.v., Median, N 5): 45400 ng·h/mL | AUC(0-t) ([3]; 12 mg/m2, AUC0-24, 12 mg/m^2 i.v., Range, N 5): 42300 to 58600 ng·h/mL | AUC(0-t) ([3]; 12 mg/m2, AUClast, 12 mg/m^2 i.v., Geometric Mean, N 5): 85900 ng·h/mL | AUC(0-t) ([3]; 12 mg/m2, AUClast, 12 mg/m^2 i.v., Mean, N 5): 87600 ng·h/mL | AUC(0-t) ([3]; 12 mg/m2, AUClast, 12 mg/m^2 i.v., Median, N 5): 83500 ng·h/mL | AUC(0-t) ([3]; 12 mg/m2, AUClast, 12 mg/m^2 i.v., Range, N 5): 68700 to 123000 ng·h/mL | Cmax ([3]; 12 mg/m2, C max, 12 mg/m^2 i.v., Geometric Mean, N 5): 5100 ng/mL | Cmax ([3]; 12 mg/m2, C max, 12 mg/m^2 i.v., Mean, N 5): 5130 ng/mL | Cmax ([3]; 12 mg/m2, C max, 12 mg/m^2 i.v., Median, N 5): 4830 ng/mL | Cmax ([3]; 12 mg/m2, C max, 12 mg/m^2 i.v., Range, N 5): 4460 to 6010 ng/mL | clearance ([3]; 12 mg/m2, Cl, 12 mg/m^2 i.v., Geometric Mean, N 5): 3.45 mL/min | clearance ([3]; 12 mg/m2, Cl, 12 mg/m^2 i.v., Mean, N 5): 3.6 mL/min | clearance ([3]; 12 mg/m2, Cl, 12 mg/m^2 i.v., Median, N 5): 3.68 mL/min | clearance ([3]; 12 mg/m2, Cl, 12 mg/m^2 i.v., Range, N 5): 2.1 to 5.05 mL/min | Tmax ([3]; 12 mg/m2, T max, 12 mg/m^2 i.v., Geometric Mean, N 5): 1 h | Tmax ([3]; 12 mg/m2, T max, 12 mg/m^2 i.v., Mean, N 5): 1 h | Tmax ([3]; 12 mg/m2, T max, 12 mg/m^2 i.v., Median, N 5): 1 h | Tmax ([3]; 12 mg/m2, T max, 12 mg/m^2 i.v., Range, N 5): 1 h | Vd ([3]; 12 mg/m2, Vss, 12 mg/m^2 i.v., Geometric Mean, N 5): 7.59 L | Vd ([3]; 12 mg/m2, Vss, 12 mg/m^2 i.v., Mean, N 5): 7.62 L | Vd ([3]; 12 mg/m2, Vss, 12 mg/m^2 i.v., Median, N 5): 7.33 L | Vd ([3]; 12 mg/m2, Vss, 12 mg/m^2 i.v., Range, N 5): 6.99 to 9.06 L | Effect of combination of CT900 and PARP inhibition [4]: synergistic growth inhibition
